Published values gathered from unrelated publications.
Protocols differ between the studies behind these lines.
Observed: cell growth or viability

Compound	cell line	test	conditions	measurement	value
O=C(CCCCCCSc1ccc2ccccc2c1)NO	OCI-Ly1	ATP luminescence	0.1 µM, 5 days	viability	194%
C[C@H](Nc1ccc2c(c1)OCCn1cc(N3C(=O)OC[C@H]3C(F)F)nc1-2)C(N)=O	ESS-1	ATP luminescence	5 days	EC50	0.341 µM
O=C(Nc1ccc(Cl)cc1)C1CCCN(C(=O)c2cc(C(F)(F)F)cc(C(F)(F)F)c2)C1 (racemic)	OCI-Ly1	ATP luminescence	0.1 µM, 5 days	viability	191%
CCCCCCCCCCCCCCCCCCOCC(COP(=O)([O-])OCC[N+](C)(C)C)OC (stereo not drawn)	HOP-62	SRB	10 µM	inhibition	56%
O=C(Nc1ccc(-c2ccccc2)cc1)[C@H]1O[C@H](O[C@@H]2[C@@H](OCc3ccc4ccccc4c3)[C@H](O[C@H]3O[C@H](CNS(=O)(=O)O)[C@@H](OCc4ccc5ccccc5c4)C[C@H]3NS(=O)(=O)O)[C@@H](NS(=O)(=O)O)C[C@H]2NS(=O)(=O)O)[C@H](OCc2ccc3ccccc3c2)[C@@H](NS(=O)(=O)O)[C@@H]1OCc1ccc2ccccc2c1	4T1	CCK-8	48 h	EC50	12.5 µM
CCCCCCCCCCCCCCCCCCOc1cccc(CC(=O)OCCC[N+](C)(C)C)c1	HOP-62	SRB	10 µM	inhibition	15.9%
O=C(Nc1cccc(Br)c1)c1cccc(S(=O)(=O)N2CCCCCC2)c1	OCI-Ly1	ATP luminescence	1 µM, 5 days	viability	153%
O=C(NCC1CC1)c1ccc(-c2nc3ccc4[nH]ncc4c3c3c2CCCC3)cc1	K562	resazurin	72 h	GI50	> 10 µM
CCCCCCCCCCCCCCCCCCOc1ccccc1CC(=O)OCC[N+](CC)(CC)CC	HOP-62	SRB	10 µM	inhibition	59%
Cc1n[nH]c2ccc3nc(-c4ccc(C(=O)NCCN5CCCC5)cc4)c4c(c3c12)CCCC4	K562	resazurin	72 h	GI50	2.3 µM
O=C(NO)c1ccc(CC(=O)N(CCO)c2ccccc2)cc1	OCI-Ly1	ATP luminescence	0.1 µM, 5 days	viability	94.6%
O=C(NCCN1CCCC1)c1ccc(-c2nc3ccc4[nH]ncc4c3c3c2CCCC3)c(F)c1	K562	resazurin	72 h	GI50	1.7 µM
CCCCCCCCCCCCCCCCCCOc1ccccc1CC(=O)OCC[N+]1(C)CCOCC1	HOP-92	SRB	10 µM	inhibition	55.8%
NC(=O)c1ccc(-c2nc3ccc4[nH]ncc4c3c3c2CCCC3)cc1	K562	resazurin	72 h	GI50	7.6 µM
COC(=O)CNC(=O)C(=O)OC	OCI-Ly1	ATP luminescence	0.1 µM, 5 days	viability	198%
